According to ChEMBL document CHEMBL4130535, “Aquilanols A and B, Macrocyclic Humulene-Type Sesquiterpenoids from the Agarwood of Aquilaria malaccensis” (2017):

What was measured:
Enterococcus faecalis = assay: Antibacterial activity against Enterococcus faecalis ATCC 19433 after 24 hrs; type: functional; conditions: ATCC 19433, 24 h
How it was run: (§1)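 MIC determination, following a previously reported method, against the listed Gram-positive and Gram-negative ATCC strains.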

Staphylococcus aureus = assay: Antibacterial activity against Staphylococcus aureus ATCC 25923 after 24 hrs; type: functional; conditions: ATCC 25923, 24 h; how it was run: as §1
Klebsiella pneumoniae = assay: Antibacterial activity against Klebsiella pneumoniae ATCC 10031 after 24 hrs; type: functional; conditions: ATCC 10031, 24 h; how it was run: as §1
Salmonella typhimurium = assay: Antibacterial activity against Salmonella enterica ATCC 14028 after 24 hrs; type: functional, Salmonella enterica subsp. enterica serovar Typhimurium; conditions: ATCC 14028, 24 h; how it was run: as §1
Aspergillus fumigatus = assay: Antifungal activity against Aspergillus fumigatus HIC 6094 after 48 to 72 hrs; type: functional
How it was run: (§2)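 MIC determination, following a previously reported method, against the listed fungal strains, with amphotericin B as the positive control.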

[1] = tested on: Trichophyton mentagrophytes; assay: Antifungal activity against Trichophyton mentagrophytes IFM 40996 after 48 to 72 hrs; type: functional; how it was run: as §2
Trichophyton rubrum = assay: Antifungal activity against Trichophyton rubrum NBRC 9185 after 48 to 72 hrs; type: functional; how it was run: as §2
Candida albicans = assay: Antifungal activity against Candida albicans ATCC 10231 after 48 to 72 hrs; type: functional; how it was run: as §2
Enterococcus faecium = assay: Antibacterial activity against Enterococcus faecium ATCC 19434 after 24 hrs; type: functional; conditions: ATCC 19434, 24 h; how it was run: as §1
Escherichia coli = assay: Antibacterial activity against Escherichia coli ATCC 25922 after 24 hrs; type: functional; conditions: ATCC 25922, 24 h; how it was run: as §1

Measured: MIC

C=C1[C@@H](O)[C@]23CC[C@H](C)[C@@H]2C[C@@]1(O)C(=O)C=C3C
430 to 580 µM: Enterococcus faecalis | Staphylococcus aureus | Klebsiella pneumoniae | Salmonella typhimurium | Aspergillus fumigatus | [1] | Trichophyton rubrum | Candida albicans | Enterococcus faecium | Escherichia coli

C/C1=C/CC/C(CO)=C/CC(C)(C)/C=C/C1
430 to 580 µM: Enterococcus faecalis | Staphylococcus aureus | Klebsiella pneumoniae | Salmonella typhimurium | Aspergillus fumigatus | [1] | Trichophyton rubrum | Candida albicans | Enterococcus faecium | Escherichia coli

C[C@H]1CC=C2[C@H]1C[C@]1(O)C(=O)C[C@@]2(C)[C@]1(C)CO
430 to 580 µM: Enterococcus faecalis | Staphylococcus aureus | Klebsiella pneumoniae | Salmonella typhimurium | Aspergillus fumigatus | [1] | Trichophyton rubrum | Candida albicans | Enterococcus faecium | Escherichia coli

CC1(C)/C=C/C[C@@]2(C)OC/C(=C\C1)CC[C@@H]2O
430 to 580 µM: Enterococcus faecalis | Staphylococcus aureus | Klebsiella pneumoniae | Salmonella typhimurium | Aspergillus fumigatus | [1] | Trichophyton rubrum | Candida albicans | Enterococcus faecium | Escherichia coli

C=C1C2C[C@H]3[C@@H](C)CC[C@@]3(C(C)=CC2=O)[C@@H]1O
430 to 580 µM: Enterococcus faecalis | Staphylococcus aureus | Klebsiella pneumoniae | Salmonella typhimurium | Aspergillus fumigatus | [1] | Trichophyton rubrum | Candida albicans | Enterococcus faecium | Escherichia coli

COC(=O)[C@H]1C[C@]23CC[C@H](C)[C@@H]2C[C@@]1(O)C(=O)C=C3C
430 to 580 µM: Enterococcus faecalis | Staphylococcus aureus | Klebsiella pneumoniae | Salmonella typhimurium | Aspergillus fumigatus | [1] | Trichophyton rubrum | Candida albicans | Enterococcus faecium | Escherichia coli

C[C@H]1CC=C2[C@H]1C[C@]1(O)C(=O)C[C@@]2(C)[C@]1(C)C=O
430 to 580 µM: Enterococcus faecalis | Staphylococcus aureus | Klebsiella pneumoniae | Salmonella typhimurium | Aspergillus fumigatus | [1] | Trichophyton rubrum | Candida albicans | Enterococcus faecium | Escherichia coli

COC(=O)[C@@]1(C)[C@]2(C)CC(=O)[C@@]1(O)CC1=C2C(=O)C[C@@H]1C
430 to 580 µM: Enterococcus faecalis | Staphylococcus aureus | Klebsiella pneumoniae | Salmonella typhimurium | Aspergillus fumigatus | [1] | Trichophyton rubrum | Candida albicans | Enterococcus faecium | Escherichia coli

CC1(C)C/C=C2/CCC(O)C(C)(CC3OC31)OC2 (racemic)
430 to 580 µM: Enterococcus faecalis | Staphylococcus aureus | Klebsiella pneumoniae | Salmonella typhimurium | Aspergillus fumigatus | [1] | Trichophyton rubrum | Candida albicans | Enterococcus faecium | Escherichia coli
